From ChEMBL document CHEMBL4680134, “Structural optimization of natural product nordihydroguaretic acid to discover novel analogues as AcrB inhibitors” (Eur J Med Chem, 2020)
Activity calls are given as the source filed them. The rule behind the calls is not given here.

Key:
[1] = biological target: T1, Multidrug efflux pump subunit AcrB (Escherichia coli (strain K12)) (UniProt P31224); assay: Inhibition of AcrB in Escherichia coli BW25113 assessed as potentiation of tetraphenylphosphonium induced antibacterial activity by measuring tetraphenylphosphonium MIC at 256 ug/ml measured after 18 hrs by checkerboard titration method (reference value: 1024 ug/ml); settings: dose 256.0 µg/ml
T1 sequence (whole entry): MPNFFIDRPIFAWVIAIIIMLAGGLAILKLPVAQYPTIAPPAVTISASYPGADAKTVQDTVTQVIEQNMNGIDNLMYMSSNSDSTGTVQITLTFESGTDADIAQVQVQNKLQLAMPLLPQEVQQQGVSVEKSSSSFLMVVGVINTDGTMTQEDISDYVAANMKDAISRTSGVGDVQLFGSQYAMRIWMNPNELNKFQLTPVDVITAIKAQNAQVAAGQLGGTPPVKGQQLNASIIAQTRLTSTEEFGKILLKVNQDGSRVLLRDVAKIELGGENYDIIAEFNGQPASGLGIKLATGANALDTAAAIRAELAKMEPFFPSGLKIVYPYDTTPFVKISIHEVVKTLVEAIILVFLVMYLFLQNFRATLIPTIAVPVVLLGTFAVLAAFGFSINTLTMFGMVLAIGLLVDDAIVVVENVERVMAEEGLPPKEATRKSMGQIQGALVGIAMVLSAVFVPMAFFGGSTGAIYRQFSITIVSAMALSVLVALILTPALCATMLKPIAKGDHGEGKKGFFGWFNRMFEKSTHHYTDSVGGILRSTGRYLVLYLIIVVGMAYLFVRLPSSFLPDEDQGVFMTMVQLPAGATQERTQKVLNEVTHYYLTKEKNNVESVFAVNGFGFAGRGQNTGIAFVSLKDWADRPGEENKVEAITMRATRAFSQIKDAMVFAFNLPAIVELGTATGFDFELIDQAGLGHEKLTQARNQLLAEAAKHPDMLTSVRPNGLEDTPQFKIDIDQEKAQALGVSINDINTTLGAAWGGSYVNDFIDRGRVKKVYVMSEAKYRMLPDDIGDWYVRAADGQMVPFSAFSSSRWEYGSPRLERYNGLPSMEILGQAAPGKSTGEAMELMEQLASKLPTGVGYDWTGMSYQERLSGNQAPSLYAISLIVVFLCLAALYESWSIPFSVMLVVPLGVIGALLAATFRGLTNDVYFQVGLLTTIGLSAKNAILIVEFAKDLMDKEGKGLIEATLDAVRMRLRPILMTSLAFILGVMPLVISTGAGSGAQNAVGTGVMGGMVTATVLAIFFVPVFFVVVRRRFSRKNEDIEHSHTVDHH

[2] = biological target: T1, Multidrug efflux pump subunit AcrB (Escherichia coli (strain K12)); assay: Inhibition of AcrB in Escherichia coli BW25113 assessed as potentiation of erythromycin induced antibacterial activity by measuring erythromycin MIC at 256 ug/ml measured after 18 hrs by checkerboard titration method (reference value: 64 ug/ml); settings: dose 256.0 µg/ml
[3] = biological target: T1, Multidrug efflux pump subunit AcrB (Escherichia coli (strain K12)); assay: Inhibition of AcrB in Escherichia coli BW25113 assessed as potentiation of chloramphenicol induced antibacterial activity by measuring fold change in chloramphenicol MIC at 256 ug/ml measured after 18 hrs by checkerboard titration method relative to chloramphenicol alone; settings: dose 256.0 µg/ml
Cell membrane [4] = assay: Induction of outer membrane permeabilization in wild type Escherichia coli BW25113 assessed as increase in nitrocefin hydrolysis at 256 ug/ml by spectrophotometry analysis; settings: dose 256 µg/ml
Method in brief: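 Outer-membrane permeability: intact E. coli treated with 10 µM CCCP to block nitrocefin efflux, then exposed to compound. Nitrocefin hydrolysis by periplasmic β-lactamase followed as increasing absorbance at 490 nm over time. Polymyxin B as permeabilizer control, untreated cells as baseline. Duplicate experiments on different days.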

Cell membrane [5] = assay: Induction of inner membrane permeabilization in CCCP treated wild type Escherichia coli BW25113 at 128 ug/ml measured after 10 mins by Di0C2(3) probe based fluorimetric method; settings: escherichia coli bw25113, 10 min, dose 128 µg/ml
Method in brief: (§1)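 Cells left untreated or exposed to compound at 8-256 µg/mL for 10 min, then DiOC2(3) added and fluorescence followed to plateau. Cells re-energized with 0.5% glucose; membrane potential build-up read as fluorescence rise to plateau, then dissipated with CCCP.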

Cell membrane [6] = assay: Induction of inner membrane permeabilization in CCCP treated wild type Escherichia coli BW25113 at 64 ug/ml measured after 10 mins by Di0C2(3) probe based fluorimetric method; settings: escherichia coli bw25113, 10 min, dose 64 µg/ml; method in brief: as §1
[7] = biological target: T1, Multidrug efflux pump subunit AcrB (Escherichia coli (strain K12)); assay: Inhibition of AcrB in Escherichia coli BW25113 assessed as reduction in glucose-induced nile red efflux at 100 to 200 uM preincubated for 15 mins followed by nile red addition and incubated for 3 hrs in shaker in presence of CCCP by fluorimetric analysis; settings: dose 100-200 µM, time 195.0 min
Method in brief: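 Whole-cell efflux: wild-type and ΔAcrB cells preloaded with Nile Red, with or without compound, before fluorescence readings. Efflux triggered at 100 s with 0.2% glucose and followed by fluorometry. The ΔAcrB strain marks maximal accumulation. Triplicate experiments with different cell batches.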

[8] = biological target: T1, Multidrug efflux pump subunit AcrB (Escherichia coli (strain K12)); assay: Inhibition of AcrB in Escherichia coli BW25113 assessed as potentiation of levofloxacin induced antibacterial activity by measuring fold change in levofloxacin MIC at 32 ug/ml measured after 18 hrs by checkerboard titration method relative to levofloxacin alone; settings: dose 32.0 µg/ml
[9] = biological target: T1, Multidrug efflux pump subunit AcrB (Escherichia coli (strain K12)); assay: Inhibition of AcrB in Escherichia coli BW25113 assessed as potentiation of rifampicin induced antibacterial activity by measuring rifampicin MIC at 8 ug/ml measured after 18 hrs by checkerboard titration method (reference value: 16 ug/ml); settings: dose 8.0 µg/ml
[10] = biological target: T1, Multidrug efflux pump subunit AcrB (Escherichia coli (strain K12)); assay: Inhibition of AcrB in Escherichia coli BW25113 assessed as potentiation of tetraphenylphosphonium induced antibacterial activity by measuring tetraphenylphosphonium MIC at 8 ug/ml measured after 18 hrs by checkerboard titration method (reference value: 1024 ug/ml); settings: dose 8.0 µg/ml
[11] = biological target: T1, Multidrug efflux pump subunit AcrB (Escherichia coli (strain K12)); assay: Inhibition of AcrB in Escherichia coli BW25113 assessed as potentiation of levofloxacin induced antibacterial activity by measuring levofloxacin MIC at 8 ug/ml measured after 18 hrs by checkerboard titration method (reference value: 0.06 ug/ml); settings: dose 8.0 µg/ml
[12] = Growth inhibition of Escherichia coli harboring AcrB deletion mutant at higher concentration after 18 hrs by broth microdilution assay
Method in brief: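 MIC determined by 96-well broth microdilution in E. coli BW25113 expressing AcrB ((+)AcrB) and an isogenic acrB-deleted strain ((-)AcrB). Used to set the compound concentrations for synergy testing that produce no direct antibacterial effect.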

[13] = biological target: T1, Multidrug efflux pump subunit AcrB (Escherichia coli (strain K12)); assay: Inhibition of AcrB in Escherichia coli BW25113 assessed as potentiation of erythromycin induced antibacterial activity by measuring fold change in erythromycin MIC at 128 ug/ml measured after 18 hrs by checkerboard titration method relative to erythromycin alone; settings: dose 128.0 µg/ml
[14] = biological target: T1, Multidrug efflux pump subunit AcrB (Escherichia coli (strain K12)); assay: Inhibition of AcrB in Escherichia coli BW25113 assessed as potentiation of chloramphenicol induced antibacterial activity by measuring fold change in chloramphenicol MIC at 128 ug/ml measured after 18 hrs by checkerboard titration method relative to chloramphenicol alone; settings: dose 128.0 µg/ml

Structure (SMILES): Oc1ccc(CCCCc2ccc(O)c(O)c2)cc1O
- MIC [1]: 512 µg/mL
- MIC [2]: 32 µg/mL

Structure (SMILES): Oc1ccc(CCCCc2cc(O)c(O)c(O)c2)cc1O
- MIC [1]: 256 µg/mL
- fold change (FC) [3]: 8
- Activity (Cell membrane [4]): Non-Toxic
- MIC [2]: 32 µg/mL
- Activity (Cell membrane [5]): Non-Toxic

Structure (SMILES): C[C@H](Cc1ccc(O)c(O)c1)[C@@H](C)Cc1ccc(O)c(O)c1 [MASOPROCOL]
- MIC [1]: 64 µg/mL
- Activity (Cell membrane [4]): Toxic
- MIC [2]: 32 µg/mL

Structure (SMILES): Oc1ccc(CCCCc2ccc(Br)cc2)cc1O
- MIC [1]: 512 µg/mL
- MIC [2]: 64 µg/mL

Structure (SMILES): Oc1ccc(CCCCCCCc2ccc(O)c(O)c2)cc1O
- Activity (Cell membrane [6]): Non-Toxic
- inhibition [7]: Active
- MIC [1]: 512 µg/mL
- MIC [2]: 64 µg/mL

Structure (SMILES): O=C(NCCc1ccc(O)c(O)c1)c1ccccc1O
- fold change (FC) [8]: 2
- MIC [9]: 16 µg/mL
- Activity (Cell membrane [4]): Non-Toxic
- MIC [10]: 1020 µg/mL
- MIC [11]: 0.06 µg/mL

Structure (SMILES): O=C(NCCc1ccc(O)c(O)c1)c1ccc(Br)cc1
- MIC [9]: 16 µg/mL
- MIC [10]: 1020 µg/mL
- MIC [11]: 0.06 µg/mL

Structure (SMILES): Oc1ccc(CCCCc2cc3cccc4ccc5cccc2c5c43)cc1O
- MIC [1]: 256 µg/mL
- MIC [2]: 32 µg/mL

Structure (SMILES): Oc1ccc(CCCCCCc2ccc(O)c(O)c2)cc1O
- MIC [1]: 512 µg/mL
- MIC [2]: 64 µg/mL

Structure (SMILES): Oc1ccc(CCCCc2ccc(Cl)cc2)cc1O
- MIC [1]: 512 µg/mL
- MIC [2]: 64 µg/mL

Structure (SMILES): Oc1ccc(CCCc2ccc(O)c(O)c2)cc1O
- MIC [1]: 512 µg/mL
- Activity (Cell membrane [4]): Non-Toxic
- MIC [2]: 32 µg/mL

Structure (SMILES): Cc1ccc(C(=O)NCCc2ccc(O)c(O)c2)cc1
- MIC [9]: 16 µg/mL
- growth inhibition (GI) [12]: Toxic
- MIC [10]: 1020 µg/mL
- MIC [11]: 0.06 µg/mL

Structure (SMILES): Oc1ccc(CCCCc2ccccc2O)cc1O
- MIC [1]: 512 µg/mL
- MIC [2]: 32 µg/mL
- Activity (Cell membrane [5]): Toxic

Structure (SMILES): Oc1ccc(CCCCCc2ccc(O)c(O)c2)cc1O
- inhibition [7]: Active
- MIC [1]: 32 µg/mL
- growth inhibition (GI) [12]: Toxic
- MIC [2]: 64 µg/mL
- Activity (Cell membrane [5]): Toxic

Structure (SMILES): Nc1ccccc1C(=O)NCCc1ccc(O)c(O)c1
- MIC [9]: 16 µg/mL
- MIC [10]: 1020 µg/mL
- MIC [11]: 0.06 µg/mL

Structure (SMILES): Nc1ccc(C(=O)NCCc2ccc(O)c(O)c2)cc1
- MIC [9]: 16 µg/mL
- fold change (FC) [13]: 4
- fold change (FC) [14]: 4
- MIC [10]: 1020 µg/mL
- MIC [11]: 0.06 µg/mL

Structure (SMILES): O=C(NCCc1ccc(O)c(O)c1)c1ccc(O)c(O)c1
- Activity (Cell membrane [6]): Non-Toxic
- inhibition [7]: Active
- MIC [9]: 16 µg/mL
- Activity (Cell membrane [4]): Non-Toxic
- MIC [10]: 1020 µg/mL
- MIC [11]: 0.06 µg/mL

Structure (SMILES): O=C(NCCc1ccc(O)c(O)c1)c1ccc(C(F)(F)F)cc1
- MIC [9]: 16 µg/mL
- MIC [10]: 1020 µg/mL
- MIC [11]: 0.06 µg/mL

Structure (SMILES): Nc1cc(N)cc(C(=O)NCCc2ccc(O)c(O)c2)c1
- Activity (Cell membrane [6]): Non-Toxic
- inhibition [7]: Active
- MIC [9]: 16 µg/mL
- MIC [10]: 512 µg/mL
- MIC [11]: 0.06 µg/mL

Structure (SMILES): O=C(NCCc1ccc(O)c(O)c1)c1cc(O)c(O)c(O)c1
- Activity (Cell membrane [6]): Non-Toxic
- fold change (FC) [8]: 2
- MIC [9]: 16 µg/mL
- fold change (FC) [13]: 4
- fold change (FC) [14]: 4
- MIC [10]: 1020 µg/mL
- MIC [11]: 0.06 µg/mL
